The results in this text go back to ChEMBL document CHEMBL3763158, “Sampangine (a Copyrine Alkaloid) Exerts Biological Activities through Cellular Redox Cycling of Its Quinone and Semiquinone Intermediates” (J Nat Prod, 2015).

Active and inactive are the calls of the source. The rule behind the calls is not given here.

For data set [1], the system named is T47D. Briefly: Activation of hypoxia-induced HIF-1 in human T47D cells cotransfected with pHRE-luciferase plasmid at 1 to 3 uM preincubated for 30 mins followed by hypoxia induction measured after 16 hrs by luciferase reporter gene assay. The class given is cell-based. The method, boiled down: (§1)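 T47D cells transfected with pHRE-luc construct, exposed to hypoxia (1% O2, 16 h) with compound. Luciferase activity read; % inhibition = [1 − (luciferase)compound/(luciferase)control] × 100 against hypoxic media control. Emetine as positive control. Parallel viability by SRB. Average ± SD, n = 3.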
(Reporter assays use an easily measured gene product as a stand-in for the process of interest.)

A further data set relates to Saccharomyces cerevisiae. Briefly: Increase in oxygen consumption rate in Saccharomyces cerevisiae at 10 to 30 uM by oxytherm Clark-type electrode assay. Format: functional, organism-based. Put shortly:
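Budding yeast oxygen consumption followed with an Oxytherm Clark electrode, with and without compound. Values normalized to untreated control; average + SD of three independent determinations, p < 0.05 significance versus untreated.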

Another data set concerns Hep 3B2. Kind of data set: Increase in oxygen consumption rate of mitochondrial state 4 respiration in human Hep3B cells assessed as reinitiation of oligomycin-stalled cellular respiration by Clark-type oxygen electrode assay. The class given is functional, cell-based. The method, boiled down:
(§2)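 Clark electrode oxygen consumption in cells with oligomycin (F0F1-ATPase inhibitor) stalling respiration, then compound added to test reinitiation; FCCP as standard uncoupler reference.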

The test system of data set [2] is T47D. Briefly: Cytostatic activity against human T47D cells at 1 to 30 uM after 48 hrs by sulforhodamine B assay in presence of ascorbate. Format: functional, cell-based. (Sulforhodamine B stains cellular protein and so reports cell mass.)
The subject of data set [3] is MDA-MB-231. Kind of data set: Cytostatic activity against human MDA-MB-231 cells at 1 to 30 uM after 48 hrs by sulforhodamine B assay. Format: functional, cell-based.
Data set [4] concerns T47D. Kind of data set: Induction of alteration in […] in human T47D cells assessed as intracellular calcium level at 30 uM after 30 mins by fura-2 dye based fluorescence assay. The class given is functional, cell-based. Put shortly: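 T47D cells loaded with fura-2 per manufacturer's instructions and treated 30 min; per-cell 340/380 nm excitation ratio taken as Ca2+ indicator by live microscopy. Average ± SD of 20 cells.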
Background: A change in cytosolic calcium serves as a functional read-out for many receptors and channels.

In data set [5] the test system is T47D. Briefly: Increase in oxygen consumption rate in human T47D cells by oxytherm Clark-type electrode assay. The class given is functional, cell-based. The method, boiled down:
(§3)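 Intact T47D cells; oxygen consumption rate measured by Oxytherm Clark electrode with or without compound, normalized to untreated control. FCCP as positive control. Mean + range of two independent experiments.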

In data set [6] the test system is T47D. Briefly: Increase in oxygen consumption rate in digitonin permeabilized human T47D cells assessed as reinitiation of sodium azide-stalled cellular respiration at 30 uM relative to control. The class given is functional. Put shortly:
(§4)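 Digitonin-permeabilized T47D cells given sequential additions: NaN3 (10 mM) to suppress mitochondrial respiration, then compound (30 μM), solvent (2-propanol, 0.6%) or ascorbate (1 and 5 mM), all final. OCR after each addition normalized to NaN3 value; mean ± range of two experiments.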

The subject of data set [7] is T47D. Briefly: Effect on mitochondrial membrane potential in human T47D cells at 30 uM after 30 mins by TMRM dye based fluorescence microscopy. Format: functional, cell-based. The method, boiled down: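 T47D cells loaded with TMRM+ (37 °C, 2 h), then compound for 30 min; live epifluorescence imaging, fluorescence quantified per outlined cell in random fields. FCCP as positive control. Average ± SD from 20 cells.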

In data set [8] the test system is T47D. Kind of data set: Cytotoxicity against human T47D cells at 1 to 30 uM after 48 hrs by sulforhodamine B assay. Format: functional, cell-based.
Data set [9] relates to MDA-MB-231. Briefly: Cytotoxicity against human MDA-MB-231 cells at 1 to 30 uM after 48 hrs by sulforhodamine B assay. Format: functional, cell-based.
Data set [10] deals with T47D. Kind of data set: Increase in oxygen consumption rate in human T47D cells at 30 uM by oxytherm Clark-type electrode assay relative to control. Format: functional. The method, boiled down: as §3
The test system of data set [11] is T47D. Briefly: Inhibition of hypoxia-induced HIF-1 in human T47D cells cotransfected with pHRE-luciferase plasmid at 10 to 30 uM preincubated for 30 mins followed by hypoxia induction measured after 16 hrs by luciferase reporter gene assay. Format: cell-based. Put shortly: as §1
Data set [12] has as its system T47D. Briefly: Increase in oxygen consumption rate in digitonin permeabilized human T47D cells assessed as reinitiation of sodium azide-stalled cellular respiration by oxytherm Clark-type electrode assay in presence of ascorbate relative to compound alone. The class given is functional, cell-based. Put shortly: as §4
Data set [13] has as its system T47D. Kind of data set: Increase in oxygen consumption rate of mitochondrial state 4 respiration in human T47D cells assessed as reinitiation of oligomycin-stalled cellular respiration by Clark-type oxygen electrode assay. Format: functional, cell-based. The method, boiled down: as §2
Data set [14] relates to T47D. Briefly: Increase in oxygen consumption rate in digitonin permeabilized human T47D cells at 30 uM relative to control. Format: functional. Put shortly:
as §4

Data set [15] deals with MDA-MB-231. Briefly: Cytostatic activity against human MDA-MB-231 cells at 1 to 30 uM after 48 hrs by sulforhodamine B assay in presence of ascorbate. Format: functional, cell-based.
In data set [16] the test system is T47D. Briefly: Cytostatic activity against human T47D cells at 1 to 30 uM after 48 hrs by sulforhodamine B assay. The class given is functional, cell-based.
Data set [17] in a line: Neurotoxicity against rat CGN assessed as neuronal cell death at 30 uM after 24 hrs by Hoechst 33342/propidium iodide staining based assay. Format: toxicity. The method, boiled down:
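Primary cerebellar granule neurons from rat pups, cultured 6–10 days, then exposed 24 h. Stained with Hoechst 33342 and propidium iodide; live (PI negative, healthy nuclei) versus dead or dying (PI positive, or condensed/fragmented nuclei) cells counted.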

For the molecule `O=C1c2ccccc2-c2nccc3ccnc1c23` [SAMPANGINE], the Activity entry in the data set on T47D [1] is “Dose-dependent effect”; in the data set with T47D [5], “Dose-dependent effect”; in the data set on T47D [6], 48%; with T47D [10] it was 50%; in the data set with T47D [12] it was “Dose-dependent effect”; in the data set on T47D [13] it was “Dose-dependent effect”. The Activity in the data set with T47D [14] is reported as 46%; in [17], “Toxic”. Further, the result in the data set on Saccharomyces cerevisiae, in the data set with Hep 3B2, with T47D [2], in the data set with MDA-MB-231 [3], in the data set with T47D [7] and in the data set with T47D [8] was Active. Further, the result in the data set on MDA-MB-231 [9], with MDA-MB-231 [15] and in the data set on T47D [16] was Active. The result in the data set on T47D [4] was inactive. Besides, the “fold change (FC)” value with T47D [10] was 1.5. The inhibition entry in the data set on T47D [11] was “Dose-dependent effect”.
